From ChEMBL document CHEMBL4145481, “Synthesis and biological evaluation of novel bavachinin analogs as anticancer agents” (Eur J Med Chem, 2018)

Assays:
A549 [1] = test: Cytotoxicity against human A549 cells assessed as growth inhibition at 50 uM after 48 hrs by SRB assay relative to control; type: functional; conditions: A549, 48 h, read-out: GI
Procedure, shortened: (§1)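 SRB growth-inhibition run in RPMI-1640/10% FBS at 37°C, 5% CO₂. Cell lines were seeded (PC-3 7000, MCF-7 8000, A549 7500, HCT-116 7000/well) and attached 24 h. The treatment series included 50 μM, with 48 h exposure. Cells were cold-TCA fixed and stained with 0.4% SRB. Dye was solubilized in 10 mM Tris pH 10.4 and read at 540 nm against untreated control.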

PC-3 [2] = test: Cytotoxicity against human PC3 cells assessed as growth inhibition at 50 uM after 48 hrs by SRB assay relative to control; type: functional; conditions: PC-3, 48 h, read-out: GI; procedure, shortened: as §1
HCT-116 [3] = test: Cytotoxicity against human HCT116 cells assessed as growth inhibition at 50 uM after 48 hrs by SRB assay relative to control; type: functional; conditions: HCT-116, 48 h, read-out: GI; procedure, shortened: as §1
MCF7 [4] = test: Cytotoxicity against human MCF7 cells assessed as growth inhibition at 50 uM after 48 hrs by SRB assay relative to control; type: functional; conditions: MCF7, 48 h, read-out: GI; procedure, shortened: as §1
A549 [5] = test: Cytotoxicity against human A549 cells assessed as growth inhibition after 48 hrs by SRB assay; type: functional, cell-based; conditions: A549, 48 h
Procedure, shortened: (§2)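 Cells were grown in RPMI-1640 with 10% FBS and penicillin/streptomycin at 37°C, 5% CO₂. Seeding was PC-3 7000, MCF-7 8000, A549 7500 and HCT-116 7000 cells/well, with 24 h attachment. Cells were exposed to 1, 5, 10, 30 and 50 μM for 48 h, with a 5-fluorouracil reference. Cells were TCA-fixed (1 h, 4°C) and stained with 0.4% SRB. Bound dye was dissolved in 10 mM Tris pH 10.4 and read at 540 nm. IC50 came from the concentration-response.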

PC-3 [6] = test: Cytotoxicity against human PC3 cells assessed as growth inhibition after 48 hrs by SRB assay; type: functional, cell-based; conditions: PC-3, 48 h; procedure, shortened: as §2
HCT-116 [7] = test: Cytotoxicity against human HCT116 cells assessed as growth inhibition after 48 hrs by SRB assay; type: functional, cell-based; conditions: HCT-116, 48 h; procedure, shortened: as §2
MCF7 [8] = test: Cytotoxicity against human MCF7 cells assessed as growth inhibition after 48 hrs by SRB assay; type: functional, cell-based; conditions: MCF7, 48 h; procedure, shortened: as §2

Row | Compound | inhibition of growth at 50 µM (A549 [1]) | inhibition of growth at 50 µM (PC-3 [2]) | inhibition of growth at 50 µM (HCT-116 [3]) | inhibition of growth at 50 µM (MCF7 [4]) | IC50 (A549 [5]) | IC50 (PC-3 [6]) | IC50 (HCT-116 [7]) | IC50 (MCF7 [8])
1 | COc1ccc([C@@H]2C/C(=N/OCc3cn(-c4ccc(C#N)cc4)nn3)c3cc(CC=C(C)C)c(OC)cc3O2)cc1 | 42% | 50% | 50% | 40% |  |  |  | 
2 | COc1ccc([C@@H]2C/C(=N/OCc3cn(-c4ccccc4CO)nn3)c3cc(CC=C(C)C)c(OC)cc3O2)cc1 | 100% | 100% | 100% | 100% | 30.7 µM | 26.6 µM | 29.9 µM | 23.4 µM
3 | COc1cc2c(cc1CC=C(C)C)C(=O)C[C@@H](c1ccc(Oc3ccccc3)cc1)O2 | 46% | 53% | 76% | 69% |  |  |  | 
4 | COc1cc2c(cc1CCC(C)C)C(=O)C[C@@H](c1ccc(O)cc1)O2 | 75% | 78% | 77% | 81% | 30.5 µM | 36.3 µM | 34.3 µM | 34.5 µM
5 | COc1cc2c(cc1CC=C(C)C)/C(=N/NC(N)=O)C[C@@H](c1ccc(O)cc1)O2 | 77% | 67% | 87% | 93% | 25.3 µM | 27.7 µM | 24.3 µM | 19.5 µM
6 | COc1ccc([C@@H]2C/C(=N/OCc3cn(-c4ccc(NC(C)=O)cc4)nn3)c3cc(CC=C(C)C)c(OC)cc3O2)cc1 | 19% | 2% | 6% | 0% |  |  |  | 
7 | C#CCOc1ccc([C@@H]2CC(=O)c3cc(CC=C(C)C)c(OC)cc3O2)cc1 | 53% | 52% | 75% | 68% |  |  |  | 
8 | COc1ccc([C@@H]2C/C(=N/OCc3cn(-c4ccc(O)cc4)nn3)c3cc(CC=C(C)C)c(OC)cc3O2)cc1 | 52% | 64% | 65% | 63% |  |  |  | 
9 | CCCOc1ccc([C@@H]2CC(=O)c3cc(CC=C(C)C)c(OC)cc3O2)cc1 | 43% | 54% | 63% | 60% |  |  |  | 
10 | COc1cc2c(cc1CC=C(C)C)C(=O)C[C@@H](c1ccc(Oc3ccc(Br)cc3)cc1)O2 | 72% | 55% | 76% | 68% |  |  |  | 
11 | COc1cc2c(cc1CC=C(C)C)[C@H](O)C[C@@H](c1ccc(O)cc1)O2 | 48% | 13% | 37% | 49% |  |  |  | 
12 | COc1ccc([C@@H]2C/C(=N/OCc3cn(-c4cccnc4Cl)nn3)c3cc(CC=C(C)C)c(OC)cc3O2)cc1 | 58% | 44% | 47% | 35% |  |  |  | 
13 | COc1ccc([C@@H]2C/C(=N/OCc3cn(-c4cc(OC)c(OC)c(OC)c4)nn3)c3cc(CC=C(C)C)c(OC)cc3O2)cc1 | 28% | 36% | 29% | 45% |  |  |  | 
